Series [1] concerns Staphylococcus aureus. The series is described as follows: Inhibition of pigmentation in wild type Staphylococcus aureus Newman after 48 hrs by spectrophotometric method. Type of series: functional, organism-based. The method in brief: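 S. aureus Newman was grown in TSB 48 h at 37 °C with a concentration series of compound in DMSO, in duplicate. Controls were a DMSO vehicle and a nonpigmented CrtN mutant. Cells were washed twice in 0.01 M PBS and pigment extracted in methanol. A450 was measured and IC50 derived by curve fitting.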

A short description of series [2]: Solubility of the compound in water by UV analysis. Type of series: physicochemical.
In series [3] the test system is HEK-293T. The series is described as follows: Cytotoxicity against HEK293T cells assessed as reduction in cell viability after 72 hrs by CCK-8 assay. Type of series: functional. The settings on record: Homo sapiens. The method in brief: (§1)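 HepG2 or HEK-293T cells were seeded at 5000 per well and grown 24 h at 37 °C, 5% CO₂. Cells were then exposed to compound for 72 h; compound came from DMSO, diluted in medium to final DMSO <0.4%, with a DMSO-matched vehicle control. Viability was read by 10% CCK-8 for 1 h, absorbance 450 nm, in triplicate.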

Series [4] relates to HepG2. In words: Cytotoxicity against human HepG2 cells assessed as reduction in cell viability after 72 hrs by CCK-8 assay. The settings on record: HepG2, 72 h. Type of series: functional. The method in brief:
as §1
A general note: Formazan colour is commonly taken as a measure of viable cells.

Series [5] has as its system Staphylococcus aureus. The series is described as follows: Antibacterial activity against wild type Staphylococcus aureus Newman infected in BALB/c mouse assessed as decrease in bacterial load in mouse liver at 0.4 mg, ip bid administered 4.5 days measured after 90 hrs relative to control. Type of series: functional.
Series [6] concerns Staphylococcus aureus. In words: Antibacterial activity against methicillin/linezolid-resistant Staphylococcus aureus NRS271 infected in BALB/c mouse assessed as decrease in bacterial survival in mouse liver at 0.4 mg, ip bid administered 4.5 days measured after 90 hrs. Type of series: functional, organism-based. The method in brief:
(§2)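 6–8-week-old female BALB/c mice (SPF) dosed intraperitoneally twice daily over 4.5 d at 0.1 or 0.4 mg/bid. Pre-treatment started before infection; post-treatment started 6 h after infection. Vancomycin and linezolid controls given as pre-treatment at 0.4 mg/bid. Retro-orbital inoculation: Mu50 1.1 × 10⁹ CFU, NRS271 1.8 × 10⁸ CFU. Kidneys and livers homogenised in PBS/0.01% Triton X-100 and plated on TSA for CFU.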

The subject of series [7] is Staphylococcus aureus. In words: Antibacterial activity against vancomycin-intermediate methicillin-resistant Staphylococcus aureus Mu50 infected in BALB/c mouse assessed as decrease in bacterial survival in mouse liver at 0.4 mg, ip bid administered 4.5 days measured after 90 hrs. Type of series: functional, organism-based. The method in brief: as §2
In series [8] the test system is Staphylococcus aureus. In words: Antibacterial activity against wild type Staphylococcus aureus Newman assessed as bacterial survival at 1 uM after 24 hrs by H2O2 killing assay (reference value: 26.67%). Type of series: functional.

Calls of active or inactive are those of the source. The calls are words filed in the database; no cut-off is given here.

Usually IC50 stands for the concentration at which inhibition is half-maximal. With `CN(C/C=C/c1cccc(C(F)(F)F)c1)Cc1ccc2c(c1)OCO2`, the IC50 in series [1] was determined as 523 nM.

Turning to `CN(Cc1ccc2c(c1)OCO2)C[C@@H]1C[C@H]1c1ccc(C(F)(F)F)cc1F`, the IC50 in series [1] was over 1000 nM.

In series [1], `CN(C/C=C/c1ccc(F)cc1)Cc1ccc2c(c1)OCO2` registered an IC50 of 58.4 nM.

In the case of `CN(C/C=C/c1ccccc1F)Cc1ccc2c(c1)OCO2`, the midpoint of inhibition in series [1], the IC50, lay at 121 nM.

For `CN(C/C=C/C1CCCC1)Cc1ccc2c(c1)OCO2`, the IC50 in series [1] is over 1000 nM.

`COc1ccc(/C=C/CN(C)Cc2ccc3c(c2)OCO3)cc1`: in series [1], the IC50 worked out at 9.1 nM.

In series [1], `CCN(C/C=C/c1ccc(C(F)(F)F)cc1F)Cc1ccc2c(c1)OCO2` showed an IC50 of over 1000 nM.

As a reminder, the solubility is the concentration that dissolves in the medium under given conditions. A word on the CC50: it is the concentration that lowers cell viability or growth by half. Take `CCOc1ccc(/C=C/CN(C)Cc2ccc3c(c2)OCO3)cc1.Cl`: the IC50 in series [1] is 4.2 nM. Besides, the solubility in series [2] was 24.2 mg/mL. Further, the CC50 in series [3] was determined as 122000 nM; in series [4] it was 82600 nM.

Regarding `CN[C@H](CC(C)C)C(=O)N[C@H]1C(=O)N[C@@H](CC(N)=O)C(=O)N[C@H]2C(=O)N[C@H]3C(=O)N[C@H](C(=O)N[C@H](C(=O)O)c4cc(O)cc(O)c4-c4cc3ccc4O)[C@H](O)c3ccc(c(Cl)c3)Oc3cc2cc(c3O[C@@H]2O[C@H](CO)[C@@H](O)[C@H](O)[C@H]2O[C@H]2C[C@](C)(N)[C@H](O)[C@H](C)O2)Oc2ccc(cc2Cl)[C@H]1O` [VANCOMYCIN], the Activity in series [5] is reported as 2.13 deltalog10CFU.

Take `CN(C/C=C/c1ccc(C#N)cc1)Cc1ccc2c(c1)OCO2`: 12.5 nM corresponded to half-maximal inhibition in series [1] (IC50). This lies in the double-digit nanomolar range.

For `COc1ccccc1/C=C/CN(C)Cc1ccc2c(c1)OCO2`, the IC50 in series [1] is over 1000 nM.

In series [1], `CN(CCCc1ccc(C(F)(F)F)cc1F)Cc1ccc2c(c1)OCO2` yielded an IC50 of over 1000 nM.

With `CN(C/C=C/c1ccc([N+](=O)[O-])cc1)Cc1ccc2c(c1)OCO2`, in series [1], the IC50 amounted to 82.6 nM. In other words, the double-digit nanomolar range.

In series [1], `CN(C/C=C/C1CCCCC1)Cc1ccc2c(c1)OCO2` came in with an IC50 of over 1000 nM.

`CN(C/C=C/c1ccc2ccccc2c1)Cc1ccc2c(c1)OCO2.Cl`: the IC50 in series [1] turned out to be 4 nM. The compound also yielded a solubility in series [2] of 4.56 mg/mL. For the same compound, the CC50 in series [3] was 48300 nM; in series [4], 60500 nM.

`CC(=O)NC[C@H]1CN(c2ccc(N3CCOCC3)c(F)c2)C(=O)O1` [LINEZOLID]: the result in series [6] and in series [7] was Active. Besides, in series [5], the Activity is recorded as 1.41 deltalog10CFU.

In series [1], `CN(C/C=C/c1cccc(F)c1)Cc1ccc2c(c1)OCO2` gave an IC50 of 412 nM.

`COC(=O)c1ccc(/C=C/CN(C)Cc2ccc3c(c2)OCO3)cc1` yielded an IC50 in series [1] of 7.9 nM.

`Fc1cc(C(F)(F)F)ccc1/C=C/CNCc1ccc2c(c1)OCO2` had an IC50 in series [1] of over 1000 nM.

Turning to `CN(CC#Cc1ccc(C(F)(F)F)cc1F)Cc1ccc2c(c1)OCO2`, in series [1], the IC50 turned out to be 17.9 nM.

`CN(C/C=C/c1ccc(C(F)F)cc1)Cc1ccc2c(c1)OCO2.Cl` gave an IC50 in series [1] of 4.1 nM. Besides, the solubility in series [2] came out at 9.03 mg/mL. Moreover, the CC50 was 68000 nM in series [3] and 138000 nM in series [4].

The compound `CN(C/C=C/c1cccc2ccccc12)Cc1ccc2c(c1)OCO2` gave an IC50 in series [1] of over 1000 nM.

As to `CN(C/C=C/c1ccc(Cl)cc1)Cc1ccc2c(c1)OCO2.Cl`, the IC50 in series [1] was determined as 4.2 nM. For the same compound, the solubility in series [2] is 18.7 mg/mL. Further, the CC50 in series [3] worked out at 83800 nM; in series [4] it was 141000 nM.

Compound `Cc1ccc(/C=C/CN(C)Cc2ccc3c(c2)OCO3)cc1` had an IC50 in series [1] of 15.7 nM. This counts as double-digit nanomolar.

Regarding `CN(C/C=C/c1ccc(Cl)cc1Cl)Cc1ccc2c(c1)OCO2`, the midpoint of inhibition in series [1], the IC50, lay at 17.6 nM. This IC50 and that of the compound before are within 1.5-fold of each other.

For `COc1ccc(/C=C/CN(C)Cc2ccc3c(c2)OCO3)cc1F`, the IC50 in series [1] is 112 nM.

`CN(C/C=C/c1ccccc1Cl)Cc1ccc2c(c1)OCO2` had an IC50 in series [1] of over 1000 nM.

Regarding `COc1cccc(/C=C/CN(C)Cc2ccc3c(c2)OCO3)c1`, in series [1], the IC50 is over 1000 nM.

Take `C/C(=C\c1ccc(C(F)(F)F)cc1F)CN(C)Cc1ccc2c(c1)OCO2`: the IC50 in series [1] is over 1000 nM.

For `CN(C/C=C/c1ccc(C(C)(C)C)cc1)Cc1ccc2c(c1)OCO2`, in series [1], the midpoint of inhibition, the IC50, lay at 5.2 nM.

Consider `Cc1cccc(/C=C/CN(C)Cc2ccc3c(c2)OCO3)c1`, for which it took 372 nM to reach half-maximal inhibition in series [1] (IC50).

In series [1], `CN(C/C=C/c1ccccc1)Cc1ccc2c(c1)OCO2` returned an IC50 of over 1000 nM.

In the case of `COc1ccc(/C=C/CN(C)Cc2ccc3c(c2)OCO3)c(F)c1.Cl`, inhibition in series [1] was half-maximal at 3.8 nM (IC50). The compound also showed a solubility in series [2] of 19.2 mg/mL. Besides, the figures for the CC50 in series [3] and in series [4] were 76800 nM and 120000 nM, respectively.

In turn, `C/C=C/CN(C)Cc1ccc2c(c1)OCO2` registered a half-maximal inhibitory concentration (IC50) in series [1] of over 1000 nM.

With `CN(C/C=C/c1ccc(-c2ccccc2)cc1)Cc1ccc2c(c1)OCO2.Cl`, inhibition in series [1] was half-maximal at 3.9 nM (IC50). Besides, in series [2], the solubility was 5.02 mg/mL. The CC50 in series [3] is 59100 nM; in series [4], 53600 nM.

In series [1], `CN(C/C=C/c1cccc(Cl)c1)Cc1ccc2c(c1)OCO2` displayed an IC50 of 576 nM.

In turn, `CN(C/C=C/c1ccc(C(F)(F)F)cc1)Cc1ccc2c(c1)OCO2.Cl` gave an IC50 in series [1] of 3.5 nM. Also, the concentration in solution in series [2] (solubility) was 13.5 mg/mL. Also, the CC50 in series [3] came to 133000 nM; in series [4], 69200 nM.

In the case of `C[C@@H]1[C@H](O)[C@@H](C)/C=C/C=C/C=C/C=C/C=C/C=C/C=C/[C@H](O[C@@H]2O[C@H](C)[C@@H](O)[C@H](N)[C@@H]2O)C[C@@H]2O[C@](O)(C[C@@H](O)C[C@@H](O)[C@H](O)CC[C@@H](O)C[C@@H](O)CC(=O)O[C@H]1C)C[C@H](O)[C@H]2C(=O)O` [AMPHOTERICIN B], the CC50 in series [3] was 36500 nM; in series [4], 28600 nM.

In the case of `CC(C)N(C/C=C/c1ccc(C(F)(F)F)cc1F)Cc1ccc2c(c1)OCO2`, the IC50 in series [1] is over 1000 nM.

Consider `CN(C/C=C/c1cccs1)Cc1ccc2c(c1)OCO2`, for which the IC50 in series [1] is over 1000 nM.

With `CC(=O)N[C@@H](CS)C(=O)O` [ACETYLCYSTEINE], the survival at 1 µM in series [8] amounted to 57.3%.

On to `CN(C/C=C/c1ccco1)Cc1ccc2c(c1)OCO2`, for which the IC50 in series [1] was over 1000 nM.

As to `Cc1ccccc1/C=C/CN(C)Cc1ccc2c(c1)OCO2`, the IC50 in series [1] was over 1000 nM.

As for `CN(C/C=C/c1ccc(Br)cc1)Cc1ccc2c(c1)OCO2.Cl`, the IC50 in series [1] is 4.6 nM. This compound also returned a solubility in series [2] of 17.5 mg/mL. Besides, the CC50 came to 68300 nM in series [3] and 104000 nM in series [4].

In the case of `CN(C/C=C/c1ccccc1C(F)(F)F)Cc1ccc2c(c1)OCO2`, in series [1], the IC50 was 28.8 nM.

Compound `CN(C/C=C/c1ccc(C(F)(F)F)c(F)c1)Cc1ccc2c(c1)OCO2` came in with a half-maximal inhibitory concentration (IC50) in series [1] of 57 nM.
